In ChEMBL document CHEMBL3734722, “Structural Elucidation of a Small Molecule Inhibitor of Protein Disulfide Isomerase” (ACS Med Chem Lett, 2015):
Calls of active or inactive are those of the source. The rule behind the calls is not given here.

Legend:
[1] = Plasma protein binding in mouse at 2000 ng/ml for 4 hrs by LC-MS/MS analysis; assay type: ADME, cell-free; details: read-out: PPB (converted)
[2] = Intrinsic clearance in mouse liver microsome at 0.5 microM incubated upto 45 mins by LC-MS/MS analysis; assay type: ADME; details: microsomes, 0.75 h
Procedure, shortened: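 Mouse liver microsome incubation; intrinsic clearance expressed as mL/min/g, with 7-ethoxycoumarin as reference compound.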

PC-12 [3] = assay: Neuroprotective activity against rat PC12 cells expressing mutant HTT-Q103 assessed as cell viability by alamar blue assay; assay type: functional, cell-based
Procedure, shortened: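 PC12 cells stably carrying inducible mutant HTT plasmid (mHTT-Q103); expression induced, causing death within 48 h. Serial-dilution dose–response; after 48 h Alamar blue added and fluorescence read. Data as mean percent of DMSO-treated uninduced cells ± SD; EC50 from curve.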

PC-12 [4] = assay: Neuroprotective activity against rat PC12 cells expressing mutant HTT-Q103 assessed as increase in cell viability compound preincubated for 0,1,2,or 3 days in PC12 growth medium followed by cells addition measured after 48 hrs by alamar blue assay; assay type: functional, cell-based
Procedure, shortened: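 Compound held at 37 °C for 0, 1, 2 or 3 days in PC12 growth medium, then aliquots added to induced PC12 mHTT-Q103 cells. After 48 h treatment, Alamar blue added and viability quantified by fluorescence plate reader.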

[5] = target: Protein disulfide-isomerase (Homo sapiens) (UniProt P07237); assay: Binding affinity to PDI catalytic domain a (unknown origin) after 1 hrs by intrinsic tryptophan fluorescence assay
Procedure, shortened: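 PDIa intrinsic Trp fluorescence recorded with varying securinine concentrations; emission spectra taken and intensity at 330 nm normalized; Kd derived from concentration-dependent quenching.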

[6] = Half life in mouse plasma at 1 uM for 120 mins by LC-MS/MS analysis; assay type: ADME, cell-free
[7] = target: Protein disulfide-isomerase (Homo sapiens) (UniProt P07237); assay: Irreversible binding affinity to PDI catalytic domain a (unknown origin) at 4.5 mM measured after 100 fold dilution for 2 hrs by intrinsic tryptophan fluorescence assay
Procedure, shortened: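 Jump-dilution reversibility test: PDIa (1 mM) incubated with ligand at 4.5 mM, complex diluted 100-fold (to 45 μM ligand, 10 μM PDIa) and dialysed, then Trp emission spectra recorded. Phenylarsine oxide, a covalent vicinal-thiol modifier, processed identically as control.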

Protein disulfide-isomerase (Homo sapiens), sequence (P07237 18-508 limits assumed): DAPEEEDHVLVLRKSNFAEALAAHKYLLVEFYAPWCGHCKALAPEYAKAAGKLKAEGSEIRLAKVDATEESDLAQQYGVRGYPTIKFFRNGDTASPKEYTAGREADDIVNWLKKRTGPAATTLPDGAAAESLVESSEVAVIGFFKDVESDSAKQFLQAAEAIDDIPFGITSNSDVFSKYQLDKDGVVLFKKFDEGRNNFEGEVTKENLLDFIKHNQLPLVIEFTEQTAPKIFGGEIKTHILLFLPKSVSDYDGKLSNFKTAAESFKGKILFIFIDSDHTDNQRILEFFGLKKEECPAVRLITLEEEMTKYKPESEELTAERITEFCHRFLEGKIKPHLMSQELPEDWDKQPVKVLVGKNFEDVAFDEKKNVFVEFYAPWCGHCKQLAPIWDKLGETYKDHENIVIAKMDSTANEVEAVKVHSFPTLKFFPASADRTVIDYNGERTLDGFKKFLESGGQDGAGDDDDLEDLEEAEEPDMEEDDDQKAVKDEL

With `CC(=O)CC(c1ccccc1)c1c(O)c2ccccc2oc1=O` (stereo not given) [WARFARIN] as the compound, how does the fraction unbound at 4 h, 2000 ng/ml [1] read?
The fraction unbound at 4 h, 2000 ng/ml was 0.06.

Which CLint [2] does the source give for `CCOc1ccc2ccc(=O)oc2c1` [ETHOXYCOUMARIN] here?
Its CLint is 24.58 mL/min/g.

Which EC50 (PC-12 [3]) does the source give for `O=C1C=C2C=C[C@H]3C[C@@]2(O1)[C@H]1CCCCN31` here?
Its EC50 is 3.3 µM.

What about the Activity (PC-12 [4]) of the same compound?
Its Activity is “Active”.

And the Activity [5]?
The Activity was “Dose-dependent effect”.

What about the CLint [2] of the same compound?
Its CLint is 8.3 mL/min/g.

And the half-life at 1 µM [6]?
Its half-life at 1 µM is 1.6 h.

And the fraction unbound at 4 h, 2000 ng/ml [1]?
The fraction unbound at 4 h, 2000 ng/ml was 0.51.

And the Activity [7]?
Its Activity is “Active”.

For `CC(C)C1OCCN1CC1COC2(CCCCC2)O1` (stereo not given), which Activity (PC-12 [3]) is on record?
Its Activity is “inactive”.
